Laboratory results: ChEMBL document CHEMBL1146325, “Synthesis and antibacterial activities of new quinolone derivatives utilizing 1-azabicyclo[1.1.0]butane” (2007)
Values after ≈ are worked out from the molar mass of the structure shown.

Experiments:
Type in all cases: functional
Staphylococcus aureus [1] = assay: Antibacterial activity against quinoline-intermediate methicillin-resistant Staphylococcus aureus by agar dilution method
Outline: (§1)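 Read-out is the minimum inhibitory concentration (MIC), found by a conventional agar dilution procedure.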

Pseudomonas aeruginosa = assay: Antibacterial activity against Pseudomonas aeruginosa by agar dilution method
Outline: (§2)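 Read-out is the minimum inhibitory concentration (MIC), determined by a conventional agar dilution procedure against a panel of Gram-positive and Gram-negative bacteria.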

Escherichia coli [2] = assay: Antibacterial activity against Escherichia coli with AcrAB efflux system by agar dilution method
Haemophilus influenzae = assay: Antibacterial activity against Haemophilus influenzae by agar dilution method; outline: as §2
Staphylococcus aureus [3] = assay: Antibacterial activity against quinoline-resistant methicillin-resistant Staphylococcus aureus by agar dilution method; outline: as §1
Enterococcus faecalis = assay: Antibacterial activity against Enterococcus faecalis by agar dilution method; outline: as §2
Streptococcus pneumoniae = assay: Antibacterial activity against Streptococcus pneumoniae by agar dilution method; outline: as §2
Escherichia coli [4] = assay: Antibacterial activity against Escherichia coli without AcrAB efflux system by agar dilution method
Moraxella catarrhalis = assay: Antibacterial activity against Moraxella catarrhalis by agar dilution method; outline: as §2
Staphylococcus aureus [5] = assay: Antibacterial activity against quinoline-susceptible methicillin-resistant Staphylococcus aureus by agar dilution method; outline: as §1

Structure (SMILES) | MIC (Staphylococcus aureus [1]) [µg/mL] | MIC (Pseudomonas aeruginosa) [µg/mL] | MIC (Escherichia coli [2]) [µg/mL] | MIC (Haemophilus influenzae) [µg/mL] | MIC (Staphylococcus aureus [3]) [µg/mL] | MIC (Enterococcus faecalis) [µg/mL] | MIC (Streptococcus pneumoniae) [µg/mL] | MIC (Escherichia coli [4]) [µg/mL] | MIC (Moraxella catarrhalis) [µg/mL] | MIC (Staphylococcus aureus [5]) [µg/mL]
Cn1nnnc1Sc1c(F)cc2c(=O)c(C(=O)O)cn(C3CC3)c2c1F | > 16 | > 16 | 16 (≈ 42.2 µM) | 0.125 (≈ 0.33 µM) | > 16 | > 16 | > 16 | 1 (≈ 2.64 µM) | 4 (≈ 10.5 µM) | 16 (≈ 42.2 µM)
COc1ccc(NC2CN(c3c(F)cc4c(=O)c(C(=O)O)cn(C5CC5)c4c3F)C2)cc1 | 0.25 (≈ 0.566 µM) | 4 (≈ 9.06 µM) | 0.25 (≈ 0.566 µM) | ≤ 0.008 | 16 (≈ 36.2 µM) | 0.25 (≈ 0.566 µM) | 0.063 (≈ 0.143 µM) | 0.031 (≈ 0.0702 µM) | 0.031 (≈ 0.0702 µM) | 0.031 (≈ 0.0702 µM)
O=C(O)c1cn(C2CC2)c2c(F)c(N3CC(Sc4ncccn4)C3)c(F)cc2c1=O | 1 (≈ 2.32 µM) | 8 (≈ 18.6 µM) | 1 (≈ 2.32 µM) | ≤ 0.008 | 32 (≈ 74.3 µM) | 0.25 (≈ 0.581 µM) | 1 (≈ 2.32 µM) | 1 (≈ 2.32 µM) | 0.063 (≈ 0.146 µM) | 0.063 (≈ 0.146 µM)
O=C(O)c1cn(C2CC2)c2c(F)c(N3CC(Sc4nc5ccccc5o4)C3)c(F)cc2c1=O | 2 (≈ 4.26 µM) | > 32 | 8 (≈ 17 µM) | 0.5 (≈ 1.07 µM) | 32 (≈ 68.2 µM) | 2 (≈ 4.26 µM) | 2 (≈ 4.26 µM) | 8 (≈ 17 µM) | 0.5 (≈ 1.07 µM) | 1 (≈ 2.13 µM)
O=C(O)c1cn(C2CC2)c2cc(N3CCNCC3)c(F)cc2c1=O [CIPROFLOXACIN] | – | – | ≤ 0.008 | ≤ 0.008 | > 64 | 2 (≈ 6.04 µM) | 4 (≈ 12.1 µM) | ≤ 0.008 | 0.063 (≈ 0.19 µM) | 1 (≈ 3.02 µM)
CCOC(=O)c1ccc(NC2CN(c3c(F)cc4c(=O)c(C(=O)O)cn(C5CC5)c4c3F)C2)cc1 | 1 (≈ 2.07 µM) | > 16 | 2 (≈ 4.14 µM) | ≤ 0.008 | > 16 | 2 (≈ 4.14 µM) | 0.125 (≈ 0.259 µM) | 0.25 (≈ 0.517 µM) | 0.125 (≈ 0.259 µM) | 0.031 (≈ 0.0641 µM)
Cn1nnnc1SC1CN(c2c(F)cc3c(=O)c(C(=O)O)cn(C4CC4)c3c2F)C1 | 2 (≈ 4.6 µM) | 8 (≈ 18.4 µM) | 1 (≈ 2.3 µM) | < 0.008 | > 32 | 1 (≈ 2.3 µM) | 2 (≈ 4.6 µM) | 0.125 (≈ 0.288 µM) | 0.063 (≈ 0.145 µM) | 0.125 (≈ 0.288 µM)
Cn1cnnc1SC1CN(c2c(F)cc3c(=O)c(C(=O)O)cn(C4CC4)c3c2F)C1 | 4 (≈ 9.23 µM) | 8 (≈ 18.5 µM) | 1 (≈ 2.31 µM) | ≤ 0.008 | > 16 | 1 (≈ 2.31 µM) | 2 (≈ 4.61 µM) | 0.25 (≈ 0.577 µM) | 0.123 (≈ 0.284 µM) | 0.25 (≈ 0.577 µM)
Cc1ccc(SC2CN(c3c(F)cc4c(=O)c(C(=O)O)cn(C5CC5)c4c3F)C2)cc1 | 32 (≈ 72.3 µM) | > 32 | 32 (≈ 72.3 µM) | 0.25 (≈ 0.565 µM) | > 32 | 16 (≈ 36.2 µM) | 32 (≈ 72.3 µM) | 32 (≈ 72.3 µM) | 2 (≈ 4.52 µM) | 2 (≈ 4.52 µM)
O=C(O)c1cn(C2CC2)c2c(F)c(N3CC(N(Cc4ccccc4)Cc4ccccc4)C3)c(F)cc2c1=O | > 64 | > 64 | > 64 | 8 (≈ 15.5 µM) | > 64 | > 64 | > 64 | 64 (≈ 124 µM) | > 64 | > 64
COc1c(N2CCNC(C)C2)c(F)cc2c(=O)c(C(=O)O)cn(C3CC3)c12 (stereo not given) [GATIFLOXACIN] | 2 (≈ 5.33 µM) | 1 (≈ 2.66 µM) | 0.063 (≈ 0.168 µM) | ≤ 0.008 | > 128 | 1 (≈ 2.66 µM) | 0.5 (≈ 1.33 µM) | 0.063 (≈ 0.168 µM) | 0.063 (≈ 0.168 µM) | 0.25 (≈ 0.666 µM)
Cc1ccc(NC2CN(c3c(F)cc4c(=O)c(C(=O)O)cn(C5CC5)c4c3F)C2)cc1 | 0.5 (≈ 1.18 µM) | 16 (≈ 37.6 µM) | 0.5 (≈ 1.18 µM) | ≤ 0.008 | 16 (≈ 37.6 µM) | 0.5 (≈ 1.18 µM) | 0.5 (≈ 1.18 µM) | 0.063 (≈ 0.148 µM) | 0.031 (≈ 0.0729 µM) | 0.031 (≈ 0.0729 µM)
C[C@H]1COc2c(N3CCN(C)CC3)c(F)cc3c(=O)c(C(=O)O)cn1c23.C[C@H]1COc2c(N3CCN(C)CC3)c(F)cc3c(=O)c(C(=O)O)cn1c23.O [LEVOFLOXACIN] | 4 | 0.5 | – | ≤ 0.008 | > 128 | 2 | – | – | 0.063 | 0.5
O=C(O)c1cn(C2CC2)c2c(F)c(N3CC(Nc4ccc(Cl)cc4)C3)c(F)cc2c1=O | 1 (≈ 2.24 µM) | > 16 | 1 (≈ 2.24 µM) | ≤ 0.008 | 16 (≈ 35.9 µM) | 1 (≈ 2.24 µM) | 0.5 (≈ 1.12 µM) | 0.125 (≈ 0.28 µM) | 0.063 (≈ 0.141 µM) | 0.063 (≈ 0.141 µM)
O=C(O)c1cn(C2CC2)c2c(F)c(N3CC(Nc4ccccc4)C3)c(F)cc2c1=O | 0.5 (≈ 1.22 µM) | 4 (≈ 9.72 µM) | 0.25 (≈ 0.608 µM) | ≤ 0.008 | 32 (≈ 77.8 µM) | 0.25 (≈ 0.608 µM) | 0.25 (≈ 0.608 µM) | 0.031 (≈ 0.0754 µM) | 0.016 (≈ 0.0389 µM) | 0.016 (≈ 0.0389 µM)
O=C(O)c1cn(C2CC2)c2c(F)c(N3CC(Sc4nc5ccccc5s4)C3)c(F)cc2c1=O | 4 (≈ 8.24 µM) | > 32 | 8 (≈ 16.5 µM) | 0.5 (≈ 1.03 µM) | 32 (≈ 65.9 µM) | 4 (≈ 8.24 µM) | 4 (≈ 8.24 µM) | 8 (≈ 16.5 µM) | 0.5 (≈ 1.03 µM) | 1 (≈ 2.06 µM)
